Data on one compound can be found in ChEMBL document CHEMBL4414601 (J Med Chem, 2019).

As a reminder, the EC50 is the concentration at which the effect is half-maximal. For orientation: chromatographic logD means lipophilicity estimated from chromatographic retention. Usually solubility stands for the dissolved amount per volume that the medium holds. Low readings indicate little dissolved substance, high ones much dissolved substance. One may read the Papp as the rate of passage across a membrane or cell layer, normalised by area and donor concentration. High values mean ready permeation, low ones poor permeation.

The subject of one data set is Plasmodium falciparum. The data set is described as follows: Antiplasmodial activity against Plasmodium falciparum 3D7A erythrocytic stage assessed as reduction in [3H]hypoxanthine incorporation preincubated for 24 hrs followed by [3H]hypoxanthine addition and measured after 24 hrs by microbeta scintillation counting method. Type of data set: functional, organism-based. The essentials: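 Nine threefold serial dilutions from 5 μM top concentration. Incubated 24 h at 37 °C under 5% CO2/5% O2/90% N2, then 0.2 μCi [3H]-hypoxanthine per well for another 24 h. Cells harvested on glass fibre filters and counted. Data normalized to compound-free parasitized RBCs; IC50 fitted.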

The nature of data set [1]: Lipophilicity, LogD of compound by reverse phase HPLC analysis.
A short description of data set [2]: Aqueous solubility of compound. The following applies: buffer.
The next data set concerns L929. In words: Cytotoxicity against mouse L929 cells assessed as reduction in viability by dual luciferase reporter gene assay. Type of data set: ADME, cell-based.
Data set [3] is described as follows: Permeability of compound by PAMPA. For orientation: In PAMPA a lipid-coated filter parts donor from acceptor wells.
Data set [4] addresses T1, Calcium-dependent protein kinase 4 (Plasmodium falciparum (isolate 3D7), UniProt Q8IBS5).
T1 sequence (Q8IBS5 whole entry): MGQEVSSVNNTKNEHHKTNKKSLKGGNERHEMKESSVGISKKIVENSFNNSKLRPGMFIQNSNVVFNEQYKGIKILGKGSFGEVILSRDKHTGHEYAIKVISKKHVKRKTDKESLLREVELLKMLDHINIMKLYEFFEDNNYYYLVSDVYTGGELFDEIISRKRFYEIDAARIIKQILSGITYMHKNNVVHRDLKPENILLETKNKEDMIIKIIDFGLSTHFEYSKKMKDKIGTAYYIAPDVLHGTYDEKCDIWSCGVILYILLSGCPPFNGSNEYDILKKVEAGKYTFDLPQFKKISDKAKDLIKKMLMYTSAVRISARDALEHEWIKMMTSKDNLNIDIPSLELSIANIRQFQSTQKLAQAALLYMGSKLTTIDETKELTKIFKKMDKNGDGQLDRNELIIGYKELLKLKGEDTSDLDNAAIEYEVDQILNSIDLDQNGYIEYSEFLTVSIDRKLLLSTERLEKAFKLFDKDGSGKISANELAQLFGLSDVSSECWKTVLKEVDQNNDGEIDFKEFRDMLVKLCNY
In words: Binding affinity to CDPK4 in Plasmodium falciparum 3D7 blood stage extract incubated for 1 hr by kinobeads based pull down assay. Particulars: read-out: Kd(app). The essentials: (§1)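 Chemoproteomic competition used kinobeads or Sepharose beads derivatized with ligand at 1 mM. Free compound was tested at six concentrations between 0.08 and 20 μM, in two independent experiments. Proteins were SP3-digested, TMT 10-plex labelled and measured by LC-MS/MS. IC50s came from competition curves, and apparent Kd was corrected for protein depletion by the beads.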

Data set [5] has as its target T1, Calcium-dependent protein kinase 4. The data set is described as follows: Binding affinity to CDPK4 in Plasmodium falciparum 3D7 blood stage extract incubated for 1 hr in presence of ATP-competitive kinase inhibitor by kinobeads based pull down assay. Particulars: read-out: Kd(app). The gist of the method: as §1
For data set [6], the target named is T2, Calcium-dependent protein kinase 1 (Plasmodium falciparum, UniProt P62344). In words: Binding affinity to CDPK1 in Plasmodium falciparum 3D7 blood stage extract incubated for 1 hr by kinobeads based pull down assay. The following applies: read-out: Kd(app). The essentials: as §1
T2 sequence (P62344 whole entry): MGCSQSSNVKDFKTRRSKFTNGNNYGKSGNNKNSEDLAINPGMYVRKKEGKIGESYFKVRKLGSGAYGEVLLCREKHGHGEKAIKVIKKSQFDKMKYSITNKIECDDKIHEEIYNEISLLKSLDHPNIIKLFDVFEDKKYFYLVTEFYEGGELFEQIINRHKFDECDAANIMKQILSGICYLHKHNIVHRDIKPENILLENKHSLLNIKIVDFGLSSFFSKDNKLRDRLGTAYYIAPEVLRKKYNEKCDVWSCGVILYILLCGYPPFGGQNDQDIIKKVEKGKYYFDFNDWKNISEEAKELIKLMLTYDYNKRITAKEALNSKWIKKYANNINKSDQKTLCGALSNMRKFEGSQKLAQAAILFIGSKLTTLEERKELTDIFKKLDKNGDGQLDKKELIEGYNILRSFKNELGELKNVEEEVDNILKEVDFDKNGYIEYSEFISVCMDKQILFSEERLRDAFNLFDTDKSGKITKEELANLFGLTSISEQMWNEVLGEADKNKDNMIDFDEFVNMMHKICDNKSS
In data set [7] the target is T2, Calcium-dependent protein kinase 1. The data set is described as follows: Binding affinity to CDPK1 in Plasmodium falciparum 3D7 blood stage extract incubated for 1 hr in presence of ATP-competitive kinase inhibitor by kinobeads based pull down assay. Particulars: read-out: Kd(app). The gist of the method: as §1
The target in the next data set is T3, Casein kinase I (Plasmodium falciparum (isolate 3D7), UniProt Q8IHZ9).
T3 sequence (Q8IHZ9 whole entry): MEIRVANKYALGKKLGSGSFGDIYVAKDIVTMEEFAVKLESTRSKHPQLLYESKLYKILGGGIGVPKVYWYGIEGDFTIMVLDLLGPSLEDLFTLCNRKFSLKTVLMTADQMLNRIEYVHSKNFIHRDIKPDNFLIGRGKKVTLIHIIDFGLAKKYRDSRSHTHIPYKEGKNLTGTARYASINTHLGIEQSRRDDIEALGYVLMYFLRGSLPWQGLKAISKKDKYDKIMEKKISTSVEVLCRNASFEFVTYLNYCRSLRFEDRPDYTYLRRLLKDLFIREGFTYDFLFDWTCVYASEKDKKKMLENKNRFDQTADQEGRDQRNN
The data set is described as follows: Binding affinity to CK1 in Plasmodium falciparum 3D7 blood stage extract incubated for 1 hr by kinobeads based pull down assay. Particulars: read-out: Kd(app). The essentials:
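Chemoproteomic competition binding: Sepharose beads derivatized at 1 mM with the immobilized ligand (kinobeads prepared likewise). Free compound competed at six concentrations, 0.08–20 μM. Proteins were SP3-digested, TMT 10-plex labelled and quantified by LC-MS/MS on an Orbitrap. IC50 from the competition curve; apparent Kd corrected for protein depletion by the beads. Two independent experiments.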

Data set [8] is described as follows: Binding affinity to GSK3 in Plasmodium falciparum 3D7 blood stage extract incubated for 1 hr by kinobeads based pull down assay. Particulars: read-out: Kd(app). The essentials:
(§2)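 The free compound competed over six concentrations from 0.08 to 20 μM. Proteins were digested by a modified SP3 protocol, labelled with TMT 10-plex and quantified by LC-MS/MS. Apparent Kd was derived from IC50 corrected for bead depletion. Two independent experiments were run.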

Data set [9] is described as follows: Binding affinity to GSK3 in Plasmodium falciparum 3D7 blood stage extract incubated for 1 hr in presence of ATP-competitive kinase inhibitor by kinobeads based pull down assay. Particulars: read-out: Kd(app). The essentials:
as §2

A short description of data set [10]: Binding affinity to SRPK2 in Plasmodium falciparum 3D7 blood stage extract incubated for 1 hr in presence of ATP-competitive kinase inhibitor by kinobeads based pull down assay. Particulars: read-out: Kd(app). The gist of the method:
as §2

In data set [11] the test system is Plasmodium falciparum 3D7.

≈ marks a conversion by molar mass, not a printed value. Calls of active or inactive are those of the source. The calls are words filed in the database; no cut-off is given here. Some results are limits rather than exact numbers.

With `Fc1ccc(-c2nc(C3CCNCC3)sc2-c2ccnc(NCCN3CCSCC3)n2)cc1`, the values for the EC50 in the data set on Plasmodium falciparum and with L929 were 4030 nM and 15100 nM, respectively. Also, the chromatographic logD in [1] was found to be 2.84. The compound also yielded a solubility in [2] of 491 µM (≈ 238 µg/mL). In addition, the Papp in data set [3] is 31 ×10⁻⁶ cm/s. Also, the Kd worked out at 60 nM in data set [4]; 60 nM in data set [5]; 2100 nM in data set [6]; 2100 nM in [7]; 1500 nM at Casein kinase I; 5300 nM in data set [8]. For the same compound, the Kd is 5300 nM in data set [9] and more than 20000 nM in data set [10]. For the same compound, the “Kd(app)” value in [11] was “inactive”.
